Source: publication PMC2156157 (The Journal of Cell Biology, 1999)
One block for each substance: values may come before it. Ends that are not written are not given here. * marks the point of attachment. Biotin = O=C1N[C@H]2[C@H](CS[C@H]2CCCCC(=O)*)N1

How the values were obtained:
GST-EBP50 [1] = assay: GST-EBP50 affinity resin binding of radiolabeled proteins; set-up: species or system human; conditions: in vitro, conclusion from competition and resin binding
Summary of the method: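 GST-EBP50 (10 µg) on glutathione agarose was preincubated for 2 h with or without biotinylated C-terminal peptides. Peptides were given at 400 nM, or at increasing concentrations of YAP65 wild-type peptide. Incubation lasted 3 h at 4°C, followed by high-salt (1 M NaCl) and detergent washes. Bound and unbound fractions read by SDS-PAGE and phosphorimaging.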

GST-PDZ2 (PDZ2 of EBP50) = assay: GST-PDZ2 affinity resin binding of radiolabeled protein; set-up: species or system human
Summary of the method: (§1)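 GST or GST-EBP50, PDZ1 or PDZ2 fusion (10 µg) was immobilised on glutathione agarose. Binding ran in binding buffer + 0.1% Triton X-100 for 3 h at 4°C. Resin washed three times in TEE/1 M NaCl/1% Triton, then three times in binding buffer/1% Triton. Eluate acetone-precipitated; SDS-PAGE and phosphorimaging; ≥3 repeats.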

GST-PDZ1 (PDZ1 of EBP50) = assay: GST-PDZ1 affinity resin binding of radiolabeled protein; set-up: species or system human; conditions: 10 μg; radiolabeled full-length YAP65; 1 M NaCl washes
Summary of the method: as §1

GST [2] = assay: GST control resin binding of radiolabeled protein; conditions: 10 μg; radiolabeled full-length YAP65; 1 M NaCl washes
Summary of the method: as §1

GST-EBP50 [3] = assay: GST-EBP50 pull-down from 16HBE14o− lysate, Western blot; format: binding, human; conditions: 10 μg GST-EBP50, 16HBE14o− lysate
Summary of the method: (§2)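 Human bronchial epithelial 16HBE14o− cells lysed in RIPA with 250 µM orthovanadate and protease inhibitors, then cleared at 40,000 g. GST or GST fusion protein (10 µg) on glutathione agarose was incubated with lysate (100 µg or ~200 µg) in binding buffer + 0.1% Triton X-100 for 3 h at 4°C. Washes: TEE/1 M NaCl/1% Triton, then binding buffer. Bound protein detected by 10% SDS-PAGE and immunoblot; ≥3 repeats.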

GST [4] = assay: GST control pull-down from 16HBE14o− lysate, Western blot; format: binding; conditions: 10 μg GST
Summary of the method: as §2

[5] = system: apical membrane of airway epithelial cells; format: cell-based, human; conditions: 16HBE14o− cells on transwell filters 7–10 d after confluence, confocal
Summary of the method: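 Samples were 16HBE14o− filters (7–10 d post-confluence) or primary nasal cultures (air-liquid interface, 40–50 d). Fixation was 4% paraformaldehyde, 5–20 min, room temperature. Blocking used milk/BSA/Triton (16HBE14o−) or 10–20% goat serum (primary). Primary antisera ran 4–12 h: ezrin 1:300, ZO-1 1:200, EBP50 1:500 or 1:200, YAP65 1:300 or 1:200. Primary cultures also got 70 nM FITC-phalloidin. Texas red/FITC secondaries, XZ confocal imaging.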

[6] = system: SH3 domain of c-Src and c-Yes; conditions: biochemical assays; ref Sudol 1994; cited from earlier work
GST-EBP50 [7] = assay: blot overlay, GST-EBP50; format: binding, human; conditions: blot overlay assays (not shown)
c-Yes = format: cell-based, human; conditions: 16HBE14o− on transwell filters, mouse anti–c-Yes (1:100), XZ confocal
Summary of the method: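 16HBE14o− clones stably expressing GFP-YAP65 chimeras were selected with G418 and screened by fluorescence and anti-GFP blot. Cells were grown to confluence on transwell filters and fixed in 4% paraformaldehyde. After blocking (milk/BSA/0.1% Triton X-100, 3 h), they were stained with mouse anti-c-Yes (1:100) and fluorescent secondary antiserum, then scanned in XZ by confocal microscopy. At least two independent clones per line were analysed.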

GST-PDZ2 = GST-PDZ2 pull-down from 16HBE14o− lysate, Western blot; format: binding, human; conditions: 10 μg GST-PDZ2, ∼200 μg 16HBE14o− lysate
Summary of the method: (§3)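 GST fusion protein (10 μg) immobilized on glutathione agarose and incubated 3 h at 4°C with ~200 μg 16HBE14o− lysate. Lysate made in RIPA with 250 μM orthovanadate and protease inhibitors, cleared at 40,000 g, and diluted in binding buffer + 0.1% Triton X-100. Beads washed in TEE/1 M NaCl/1% Triton, then in binding buffer/1% Triton. Eluates run on SDS-PAGE and Western blotted; each assay run at least three times.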

GST-PDZ1 = GST-PDZ1 pull-down from 16HBE14o− lysate, Western blot; format: binding, human; conditions: 10 μg GST-PDZ1, ∼200 μg 16HBE14o− lysate
Summary of the method: as §3

affinity for EBP50 (GST-EBP50 [1]): appear to bind EBP50 with high affinity | association with GST-PDZ1 (GST-PDZ1 (PDZ1 of EBP50)): not with GST or GST-PDZ1 | association with GST (GST [2]): not with GST or GST-PDZ1
Substance: YAP65: Yes-associated protein 65; full-length human, in vitro translated, or endogenous
association with GST-PDZ2 (GST-PDZ2 (PDZ2 of EBP50); 10 μg, radiolabeled full-length YAP65, 1 M NaCl washes): associated with GST-EBP50 and GST-PDZ2 of EBP50 | association with GST-EBP50 from lysate (GST-EBP50 [3]): bound to the GST-EBP50 beads | association with GST from lysate (GST [4]): not to GST beads | localization of endogenous protein [5]: preferentially accumulated at the apical membrane | binding to SH3 domain of c-Src and c-Yes [6]: bind the SH3 domain of c-Src and c-Yes, although the affinity for c-Yes was greater

binding to GST-EBP50 in blot overlay (GST-EBP50 [7]): bound GST-EBP50 | preferential binding to PDZ2 versus PDZ1 (GST-PDZ2 (PDZ2 of EBP50); GST fusion proteins of PDZ1 and PDZ2, pull-down (Fig. 5 C), discussion statement): preferential binding of YAP65 to PDZ2
Substance: YAPwt: the COOH-terminal 10 amino acids of YAP65 (Biotin-SGSGLDKESFLTWL)

Substance: GFP-YAP65/−4: GFP fused with YAP65 lacking the last four amino acids
c-Yes distribution in cells stably overexpressing the chimera (c-Yes): a significant amount of c-Yes was redistributed to the lateral cell borders

Substance: c-Yes: nonreceptor tyrosine kinase of the Src family
association with GST-EBP50 from lysate (GST-EBP50 [3]): easily visualized in the bound fraction of GST-EBP50 and GST-PDZ2 affinity resins | association with GST-PDZ2 from lysate (GST-PDZ2): easily visualized in the bound fraction of GST-EBP50 and GST-PDZ2 affinity resins | association with GST-PDZ1 from lysate (GST-PDZ1): no c-Yes was found to associate with GST or with GST-PDZ1 | association with GST from lysate (GST [4]): no c-Yes was found to associate with GST or with GST-PDZ1
